Test results published in ChEMBL document CHEMBL4808225, “Discovery and Characterization of Selective and Ligand-Efficient DYRK Inhibitors” (J Med Chem, 2021).

Legend:
[1] = target: STE20/SPS1-related proline-alanine-rich protein kinase (Homo sapiens, UniProt Q9UEW8); assay: Binding affinity to wild-type human partial length STK39 (P43 to I357 residues) expressed in mammalian expression system measured after 1 hr by competitive binding assay
[2] = target: T1, Tyrosine-protein kinase JAK3 (Homo sapiens, UniProt P52333); assay: Binding affinity to wild-type human partial length JAK3 JH1 catalytic domain (I781 to S1124 residues) expressed in mammalian expression system measured after 1 hr by competitive binding assay
T1 sequence (P52333 whole entry): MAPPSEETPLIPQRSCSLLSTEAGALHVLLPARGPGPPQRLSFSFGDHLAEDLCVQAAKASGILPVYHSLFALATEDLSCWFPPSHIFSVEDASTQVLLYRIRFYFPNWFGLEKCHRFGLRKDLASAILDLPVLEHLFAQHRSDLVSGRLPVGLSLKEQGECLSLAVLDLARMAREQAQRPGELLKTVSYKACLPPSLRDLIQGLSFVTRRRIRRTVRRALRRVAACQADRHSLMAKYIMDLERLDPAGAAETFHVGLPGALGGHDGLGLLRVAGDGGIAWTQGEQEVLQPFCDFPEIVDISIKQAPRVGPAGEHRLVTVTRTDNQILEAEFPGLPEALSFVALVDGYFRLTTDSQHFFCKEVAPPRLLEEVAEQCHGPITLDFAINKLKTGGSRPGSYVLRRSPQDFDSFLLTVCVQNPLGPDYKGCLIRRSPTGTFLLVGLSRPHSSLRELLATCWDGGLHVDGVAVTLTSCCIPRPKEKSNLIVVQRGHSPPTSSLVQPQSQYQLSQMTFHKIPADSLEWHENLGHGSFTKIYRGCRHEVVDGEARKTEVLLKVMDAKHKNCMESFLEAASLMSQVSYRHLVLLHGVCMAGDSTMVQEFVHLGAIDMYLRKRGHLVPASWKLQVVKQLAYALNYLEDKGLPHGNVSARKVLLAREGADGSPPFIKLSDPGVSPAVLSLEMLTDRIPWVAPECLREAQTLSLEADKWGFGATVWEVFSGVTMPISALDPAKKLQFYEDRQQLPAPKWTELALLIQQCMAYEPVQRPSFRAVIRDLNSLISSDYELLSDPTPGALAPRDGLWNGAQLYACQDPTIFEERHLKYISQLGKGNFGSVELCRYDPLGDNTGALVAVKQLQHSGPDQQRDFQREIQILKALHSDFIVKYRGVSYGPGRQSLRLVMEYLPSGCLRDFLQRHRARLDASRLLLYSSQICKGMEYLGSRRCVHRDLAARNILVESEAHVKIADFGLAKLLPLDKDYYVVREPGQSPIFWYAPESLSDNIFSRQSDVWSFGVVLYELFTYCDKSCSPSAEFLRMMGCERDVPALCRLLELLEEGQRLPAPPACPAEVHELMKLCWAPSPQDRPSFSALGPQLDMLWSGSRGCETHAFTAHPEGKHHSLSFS

[3] = target: T2, Serine/threonine-protein kinase haspin (Homo sapiens, UniProt Q8TF76); assay: Binding affinity to wild-type human partial length HASPIN (I452 to K798 residues) expressed in mammalian expression system measured after 1 hr by competitive binding assay
T2 sequence (Q8TF76 whole entry): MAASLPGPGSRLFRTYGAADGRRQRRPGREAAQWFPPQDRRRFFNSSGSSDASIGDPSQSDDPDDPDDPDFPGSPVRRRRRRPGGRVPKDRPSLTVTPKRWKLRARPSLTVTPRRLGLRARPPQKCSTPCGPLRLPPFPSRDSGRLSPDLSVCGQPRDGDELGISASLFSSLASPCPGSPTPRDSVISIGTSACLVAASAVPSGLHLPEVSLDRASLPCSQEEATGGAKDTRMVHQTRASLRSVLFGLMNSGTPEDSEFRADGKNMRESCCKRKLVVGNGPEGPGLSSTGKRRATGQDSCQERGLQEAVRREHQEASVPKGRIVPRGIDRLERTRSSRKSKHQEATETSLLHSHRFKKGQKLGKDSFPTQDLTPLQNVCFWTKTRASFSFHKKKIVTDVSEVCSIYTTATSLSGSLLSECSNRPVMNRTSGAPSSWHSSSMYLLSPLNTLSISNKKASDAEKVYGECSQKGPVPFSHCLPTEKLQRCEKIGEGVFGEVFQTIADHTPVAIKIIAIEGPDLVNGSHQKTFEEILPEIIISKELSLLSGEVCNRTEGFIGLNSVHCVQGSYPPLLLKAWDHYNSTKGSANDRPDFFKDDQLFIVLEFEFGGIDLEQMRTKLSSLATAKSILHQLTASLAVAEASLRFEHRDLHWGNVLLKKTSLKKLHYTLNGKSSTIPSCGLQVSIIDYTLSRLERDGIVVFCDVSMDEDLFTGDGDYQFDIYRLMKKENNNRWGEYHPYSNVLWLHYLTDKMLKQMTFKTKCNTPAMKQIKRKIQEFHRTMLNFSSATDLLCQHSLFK

[4] = AUC infinity in Sprague-Dawley rat at 1 mg/kg, iv; type: ADME, organism-based; design: time infinity, route intravenous, dose 1 mg/kg; settings: in vivo
Procedure, shortened: (§1)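 Single intravenous dose of 1 mg/kg given to fed Sprague–Dawley rats (n = 3); plasma and brain samples collected for pharmacokinetic parameters, with total brain:plasma ratio computed.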

[5] = Tmax in Sprague-Dawley rat at 1 mg/kg, iv; type: ADME, organism-based; settings: in vivo; procedure, shortened: as §1
[6] = target: Dual specificity protein kinase CLK4 (Homo sapiens, UniProt Q9HAZ1); assay: Binding affinity to wild-type human partial length CLK4 (R135 to K481 residues) expressed in bacterial expression system measured after 1 hr by competitive binding assay
[7] = target: Dual specificity protein kinase CLK2 (Homo sapiens) (UniProt P49760); assay: Inhibition of wild-type human partial length CLK2 (D144 to R498 residues) expressed in bacterial expression system assessed as remaining activity at 1 uM by Kinomescan method relative to control
Procedure, shortened: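 KINOMEscan competition binding panel run with inhibitor at 1 μM; read-out is remaining kinase activity (percent of control).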

Dual specificity protein kinase CLK4, sequence (Q9HAZ1 whole entry, the tested form may be a part): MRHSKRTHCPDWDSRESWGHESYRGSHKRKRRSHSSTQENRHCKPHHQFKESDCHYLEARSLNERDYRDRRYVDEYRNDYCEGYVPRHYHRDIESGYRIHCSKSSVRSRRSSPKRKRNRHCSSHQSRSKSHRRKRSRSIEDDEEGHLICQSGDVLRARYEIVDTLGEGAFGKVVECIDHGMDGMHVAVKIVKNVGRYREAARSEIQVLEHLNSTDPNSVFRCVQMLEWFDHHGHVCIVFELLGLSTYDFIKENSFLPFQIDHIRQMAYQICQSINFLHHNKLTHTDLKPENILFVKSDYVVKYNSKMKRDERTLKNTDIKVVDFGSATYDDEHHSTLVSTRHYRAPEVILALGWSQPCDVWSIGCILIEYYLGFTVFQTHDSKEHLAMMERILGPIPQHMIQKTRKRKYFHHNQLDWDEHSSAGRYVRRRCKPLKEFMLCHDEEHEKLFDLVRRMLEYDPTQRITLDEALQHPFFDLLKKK
Dual specificity protein kinase CLK2 (Homo sapiens), sequence (P49760 whole entry, looked up, the tested form may be a part): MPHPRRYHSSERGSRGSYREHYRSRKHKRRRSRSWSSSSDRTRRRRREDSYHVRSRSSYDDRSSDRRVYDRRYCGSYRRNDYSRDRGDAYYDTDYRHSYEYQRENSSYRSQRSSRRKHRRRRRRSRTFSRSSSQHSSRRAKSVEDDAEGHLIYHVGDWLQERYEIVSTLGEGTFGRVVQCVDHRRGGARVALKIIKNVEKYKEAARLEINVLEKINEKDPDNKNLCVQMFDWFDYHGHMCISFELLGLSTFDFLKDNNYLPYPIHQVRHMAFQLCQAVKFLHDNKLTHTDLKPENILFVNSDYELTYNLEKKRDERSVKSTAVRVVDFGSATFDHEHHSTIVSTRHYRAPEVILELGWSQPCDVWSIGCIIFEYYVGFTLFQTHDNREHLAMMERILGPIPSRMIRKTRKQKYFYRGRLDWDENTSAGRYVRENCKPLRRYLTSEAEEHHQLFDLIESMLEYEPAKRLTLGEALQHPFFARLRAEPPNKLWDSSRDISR

Kd [1]: 10000 nM
Kd [2]: 1800 nM
Kd [3]: 15 nM
AUC [4]: 276.4 ng·h/mL
Tmax [5]: 1.8 min
Kd [6]: 61 nM
Activity [7]: 9.4%
Compound: CN(C)c1nccc(-c2cnn3ncccc23)n1
